Reference: ChEMBL document CHEMBL1149351, “4-Amino-2-alkyl-butyramides as small molecule CCR2 antagonists with favorable pharmacokinetic properties” (Bioorg Med Chem Lett, 2006)

Tests used:
[1] = target: T1, C-C chemokine receptor type 2 (Homo sapiens, UniProt P41597); experiment: Displacement of [125I]MCP-1 from human CCR2b expressed in CHO cells; type: cell-based
Target sequence in this assay (P41597 whole entry): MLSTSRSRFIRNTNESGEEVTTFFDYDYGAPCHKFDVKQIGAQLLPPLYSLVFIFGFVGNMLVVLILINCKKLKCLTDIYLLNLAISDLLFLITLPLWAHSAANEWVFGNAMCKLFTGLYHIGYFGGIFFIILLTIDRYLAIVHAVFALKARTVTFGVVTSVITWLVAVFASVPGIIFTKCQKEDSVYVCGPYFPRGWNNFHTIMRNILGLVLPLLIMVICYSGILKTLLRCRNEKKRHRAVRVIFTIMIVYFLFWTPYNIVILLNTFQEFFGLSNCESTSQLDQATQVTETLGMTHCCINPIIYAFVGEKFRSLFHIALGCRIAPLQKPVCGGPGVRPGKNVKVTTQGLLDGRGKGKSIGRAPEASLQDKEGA

[2] = target: T1, C-C chemokine receptor type 2; experiment: Inhibition of [125I]MCP-1 binding to human CCR2b expressed in human monocyte cells at 1 uM; type: cell-based
In short: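 Competition binding on human monocytes (5 × 10⁴ cells) with ¹²⁵I-hMCP-1 (20–50 pM) in 50 mM HEPES, 5 mM MgCl₂, 1 mM CaCl₂, pH 7.4, for 60 min at room temperature. Stopped by filtration through filters presoaked in 0.1% polyethyleneimine, washed with 25 mM HEPES pH 7.5 plus 500 mM NaCl. Bound label read by scintillation counting. Mean of at least two separate experiments.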
Target sequence in this assay (P41597 whole entry, looked up): as the sequence (P41597 whole entry) above

[3] = target: T1, C-C chemokine receptor type 2; experiment: Activity at CCR2b by calcium flux based FLIPR assay in CHO cells; type: functional, cell-based
Target sequence in this assay (P41597 whole entry): as above

[4] = target: T1, C-C chemokine receptor type 2; experiment: Displacement of [125I]MCP-1 from human CCR2b expressed in human monocyte cells; type: cell-based
In short: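 Human monocytes (5 × 10⁴) incubated with ¹²⁵I-hMCP-1 (20–50 pM; 2200 Ci/mmol) plus varying unlabeled competitor, 60 min at room temperature, in 50 mM HEPES, 5 mM MgCl₂, 1 mM CaCl₂, pH 7.4. Stopped by filtration on PEI-presoaked GF/B filters, washed with 25 mM HEPES pH 7.5/500 mM NaCl, then scintillation counted. Means of at least two separate experiments.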
Target sequence in this assay (P41597 whole entry): as above

[5] = target: T1, C-C chemokine receptor type 2; experiment: Inhibition of [125I]MCP-1 binding to human CCR2b expressed in CHO cells at 1 uM; type: cell-based
Target sequence in this assay (P41597 whole entry, looked up): as the sequence (P41597 whole entry) above

[6] = Cmax in Sprague-Dawley rat at 3 mg/kg, po; type: ADME, organism-based; parameters: dose 3 mg/kg, route oral; conditions: in vivo
[7] = Volume of distribution in Sprague-Dawley rat at 1 mg/kg, iv; type: ADME, organism-based; parameters: dose 1 mg/kg, route intravenous; conditions: in vivo, read-out: Vdss
[8] = Half life in Sprague-Dawley rat at 1 mg/kg, iv; type: ADME, organism-based; parameters: dose 1 mg/kg, route intravenous; conditions: in vivo
Rattus norvegicus [9] = experiment: AUC in Sprague-Dawley rat at 3 mg/kg, po; type: ADME, organism-based, Plasma; parameters: dose 3 mg/kg, route oral; conditions: in vivo
[10] = target: T2, C-C chemokine receptor type 3 (Homo sapiens) (UniProt P51677); experiment: Inhibition of human CCR3 at 4 uM
T2 sequence (whole entry): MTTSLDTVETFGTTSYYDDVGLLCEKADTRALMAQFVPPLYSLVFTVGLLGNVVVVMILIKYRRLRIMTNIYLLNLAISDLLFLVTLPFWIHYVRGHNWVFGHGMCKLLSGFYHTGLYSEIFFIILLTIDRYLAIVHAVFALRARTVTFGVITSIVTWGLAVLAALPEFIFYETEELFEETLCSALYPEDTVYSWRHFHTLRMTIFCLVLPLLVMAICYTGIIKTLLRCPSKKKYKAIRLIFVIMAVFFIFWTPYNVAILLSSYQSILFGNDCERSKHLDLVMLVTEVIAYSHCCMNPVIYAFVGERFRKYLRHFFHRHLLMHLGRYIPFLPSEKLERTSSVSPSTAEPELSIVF

[11] = target: C-C chemokine receptor type 8 (Homo sapiens) (UniProt P51685); experiment: Inhibition of CCR8 at 1 uM
[12] = target: C-C chemokine receptor type 5 (Homo sapiens) (UniProt P51681); experiment: Inhibition of CCR5 at 1 uM
[13] = Clearance in Sprague-Dawley rat at 1 mg/kg, iv; type: ADME, organism-based; parameters: dose 1 mg/kg, route intravenous; conditions: in vivo
[14] = target: T3, C-C chemokine receptor type 1 (Homo sapiens) (UniProt P32246); experiment: Inhibition of human CCR1 at 1 uM
T3 sequence (whole entry): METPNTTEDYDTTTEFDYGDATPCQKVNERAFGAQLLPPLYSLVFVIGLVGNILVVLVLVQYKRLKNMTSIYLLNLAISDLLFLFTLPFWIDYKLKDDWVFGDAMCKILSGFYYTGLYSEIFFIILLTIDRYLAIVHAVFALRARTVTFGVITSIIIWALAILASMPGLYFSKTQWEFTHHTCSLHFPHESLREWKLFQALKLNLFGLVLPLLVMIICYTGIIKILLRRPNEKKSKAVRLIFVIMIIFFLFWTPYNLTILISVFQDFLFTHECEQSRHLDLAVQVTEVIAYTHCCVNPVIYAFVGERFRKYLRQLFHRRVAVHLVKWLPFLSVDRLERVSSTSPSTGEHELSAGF

Rattus norvegicus [15] = experiment: Oral bioavailability in Sprague-Dawley rat at 3 mg/kg, po; type: ADME, organism-based; conditions: in vivo
Rattus norvegicus [16] = experiment: Tmax in Sprague-Dawley rat at 3 mg/kg, po; type: ADME, organism-based; parameters: dose 3 mg/kg, route oral; conditions: in vivo
Rattus norvegicus [17] = experiment: AUC in Sprague-Dawley rat at 1 mg/kg, iv; type: ADME, organism-based, Plasma; parameters: dose 1 mg/kg, route intravenous; conditions: in vivo
[18] = target: C-X-C chemokine receptor type 4 (Homo sapiens) (UniProt P61073); experiment: Inhibition of human CXCR4 at 1 uM
Sequence of C-X-C chemokine receptor type 4 (Homo sapiens) (P61073 whole entry): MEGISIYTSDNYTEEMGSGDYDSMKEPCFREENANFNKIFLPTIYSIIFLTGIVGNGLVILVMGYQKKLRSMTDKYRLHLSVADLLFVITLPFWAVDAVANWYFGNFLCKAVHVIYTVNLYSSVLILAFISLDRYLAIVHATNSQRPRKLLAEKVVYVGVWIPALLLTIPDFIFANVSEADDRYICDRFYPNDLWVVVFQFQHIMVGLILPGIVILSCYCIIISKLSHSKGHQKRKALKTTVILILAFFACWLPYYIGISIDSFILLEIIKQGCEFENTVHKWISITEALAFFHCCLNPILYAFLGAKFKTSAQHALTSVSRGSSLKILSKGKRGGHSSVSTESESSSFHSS

Sequence of C-C chemokine receptor type 8 (Homo sapiens) (P51685 whole entry): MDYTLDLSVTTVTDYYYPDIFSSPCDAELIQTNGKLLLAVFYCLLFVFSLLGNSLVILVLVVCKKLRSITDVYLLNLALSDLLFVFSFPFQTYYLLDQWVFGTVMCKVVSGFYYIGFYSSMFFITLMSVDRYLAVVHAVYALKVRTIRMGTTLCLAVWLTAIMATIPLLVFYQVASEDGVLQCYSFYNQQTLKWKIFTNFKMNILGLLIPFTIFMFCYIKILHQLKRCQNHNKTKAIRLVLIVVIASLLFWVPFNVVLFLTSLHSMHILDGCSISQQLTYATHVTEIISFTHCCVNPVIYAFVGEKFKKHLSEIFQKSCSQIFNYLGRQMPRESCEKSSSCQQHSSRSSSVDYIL
Sequence of C-C chemokine receptor type 5 (Homo sapiens) (P51681 whole entry, looked up): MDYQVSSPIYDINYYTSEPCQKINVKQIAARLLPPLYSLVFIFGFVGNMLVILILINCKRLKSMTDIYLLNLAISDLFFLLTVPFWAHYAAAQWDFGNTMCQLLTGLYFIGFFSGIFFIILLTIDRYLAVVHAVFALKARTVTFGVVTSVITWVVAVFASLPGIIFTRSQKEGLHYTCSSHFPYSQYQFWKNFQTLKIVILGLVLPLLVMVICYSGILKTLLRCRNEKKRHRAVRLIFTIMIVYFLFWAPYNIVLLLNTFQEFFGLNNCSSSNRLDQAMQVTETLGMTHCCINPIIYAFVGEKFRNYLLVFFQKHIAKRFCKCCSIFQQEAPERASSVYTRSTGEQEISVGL

| Compound | IC50 [1] [nM] | IC50 [4] [nM] | also measured |
| --- | --- | --- | --- |
| CS(=O)(=O)N1CCCC(C(CCN2CCC3(C=Cc4ccccc43)CC2)C(=O)NCc2cc(C(F)(F)F)cc(C(F)(F)F)c2)C1 (stereo not drawn) | 783 |  | inhibition [2]: 70% |
| C[C@H]1CN(CC[C@H](CC2CC2)C(=O)NCc2cc(C(F)(F)F)cc(C(F)(F)F)c2)CC[C@@]12C=Cc1ccccc12 | 25 | 9 | IC50 [3]: 3 nM |
| C=CC[C@H](CCN1CCC(c2ccccc2)CC1)C(=O)NCc1cc(C(F)(F)F)cc(C(F)(F)F)c1 | 642 | 216 |  |
| C[C@H]1CN(CC[C@H](C(=O)NCc2cc(C(F)(F)F)cc(C(F)(F)F)c2)C2CCC2)CC[C@@]12C=Cc1ccccc12 | 28 | 12 | IC50 [3]: 11 nM |
| NC(CCN1CCC2(C=Cc3ccccc32)CC1)C(=O)NCc1cc(C(F)(F)F)cc(C(F)(F)F)c1 (stereo not drawn) |  |  | inhibition [5]: 33% |
| CS(=O)(=O)NC(CCN1CCC2(C=Cc3ccccc32)CC1)C(=O)NCc1cc(C(F)(F)F)cc(C(F)(F)F)c1 (stereo not drawn) | 244 |  |  |
| C[C@H]1CN(CCCC(=O)NCc2cc(C(F)(F)F)cc(C(F)(F)F)c2)CC[C@@]12C=Cc1ccccc12 | 173 | 93 |  |
| O=C1NCC(C(=O)NC(CCN2CCC3(C=Cc4ccccc43)CC2)C(=O)NCc2cc(C(F)(F)F)cc(C(F)(F)F)c2)N1 (stereo not drawn) | 525 |  |  |
| CC(C)[C@@H](CCN1CCC2(C=Cc3ccccc32)CC1)C(=O)NCc1cc(C(F)(F)F)cc(C(F)(F)F)c1 | 349 | 72 |  |
| C[C@H]1CN(CC[C@@H](C(=O)NCc2cc(C(F)(F)F)cc(C(F)(F)F)c2)C2CC2)CC[C@@]12C=Cc1ccccc12 | 80 | 13 |  |
| C[C@H](CCN1CCC2(C=Cc3ccccc32)CC1)C(=O)NCc1cc(C(F)(F)F)cc(C(F)(F)F)c1 | 231 | 37 |  |
| O=C(NCc1cc(C(F)(F)F)cc(C(F)(F)F)c1)C(CCN1CCC2(C=Cc3ccccc32)CC1)NS(=O)(=O)c1cccs1 (stereo not drawn) |  |  | inhibition [5]: 20% |
| CC(O)C(CCN1CC[C@@]2(C=Cc3ccccc32)[C@@H](C)C1)C(=O)NCc1cc(C(F)(F)F)cc(C(F)(F)F)c1 (stereo partly drawn) |  | 48 |  |
| C[C@H]1CN(CC[C@H](C(=O)NCc2cc(C(F)(F)F)cc(C(F)(F)F)c2)c2ccc(F)cc2)CC[C@@]12C=Cc1ccccc12 | 67 |  |  |
| CCC[C@H](CCN1CCC(c2ccccc2)CC1)C(=O)NCc1cc(C(F)(F)F)cc(C(F)(F)F)c1 | 126 | 42 |  |
| O=C(NCc1cc(C(F)(F)F)cc(C(F)(F)F)c1)[C@@H](CCN1CCC(c2ccc(F)cc2)CC1)C1CC1 | 280 | 72 |  |
| COC(=O)NC(CCN1CCC2(C=Cc3ccccc32)CC1)C(=O)NCc1cc(C(F)(F)F)cc(C(F)(F)F)c1 (stereo not drawn) | 805 |  |  |
| O=C(NCc1cc(C(F)(F)F)cc(C(F)(F)F)c1)C(CCN1CCC2(C=Cc3ccccc32)CC1)NS(=O)(=O)c1ccccc1 (stereo not drawn) |  |  | inhibition [5]: 7% |

| Compound | IC50 [1] [nM] | IC50 [4] [nM] | also measured |
| --- | --- | --- | --- |
| O=C(NCc1cc(C(F)(F)F)cc(C(F)(F)F)c1)[C@@H](CCN1CCC(c2ccccc2)CC1)C1CC1 | 285 | 129 |  |
| CC[C@H]1CN(CC[C@H](C(=O)NCc2cc(C(F)(F)F)cc(C(F)(F)F)c2)c2ccc(F)cc2)CC[C@@]12C=Cc1ccccc12 | 437 |  |  |
| O=C(NCc1cc(C(F)(F)F)cc(C(F)(F)F)c1)C(CCN1CCC2(C=Cc3ccccc32)CC1)C1CCCCC1 (stereo not drawn) | 160 | 73 |  |
| CC(=O)Nc1ncc(S(=O)(=O)NC(CCN2CCC3(C=Cc4ccccc43)CC2)C(=O)NCc2cc(C(F)(F)F)cc(C(F)(F)F)c2)s1 (stereo not drawn) |  |  | inhibition [5]: 45% |
| COC(=O)C[C@@H](CCN1CCC(c2ccccc2)CC1)C(=O)NCc1cc(C(F)(F)F)cc(C(F)(F)F)c1 |  |  | inhibition [5]: 38% |
| O=C(NCc1cc(C(F)(F)F)cc(C(F)(F)F)c1)C(CCN1CCC2(C=Cc3ccccc32)CC1)Cc1ccccc1 (stereo not drawn) | 298 | 232 |  |
| C[C@@H](CCN1CCC2(C=Cc3ccccc32)CC1)C(=O)NCc1cc(C(F)(F)F)cc(C(F)(F)F)c1 | 605 | 86 |  |
| O=C(NCc1cc(C(F)(F)F)cc(C(F)(F)F)c1)[C@@H](CCN1CCC2(C=Cc3ccccc32)CC1)C1CC1 | 98 | 15 |  |
| O=C(CCCN1CCC2(C=Cc3ccccc32)CC1)NCc1cc(C(F)(F)F)cc(C(F)(F)F)c1 | 570 |  | inhibition [2]: 80% |
| O=CNC(CCN1CCC2(C=Cc3ccccc32)CC1)C(=O)NCc1cc(C(F)(F)F)cc(C(F)(F)F)c1 (stereo not drawn) |  |  | inhibition [5]: 25% |
| C=CC[C@H](CCN1CCC2(C=Cc3ccccc32)CC1)C(=O)NCc1cc(C(F)(F)F)cc(C(F)(F)F)c1 | 193 | 37 |  |
| CC(C)[C@H](CCN1CCC2(C=Cc3ccccc32)CC1)C(=O)NCc1cc(C(F)(F)F)cc(C(F)(F)F)c1 | 204 | 47 |  |
| O=C(NCc1cc(C(F)(F)F)cc(C(F)(F)F)c1)C(CCN1CCC2(C=Cc3ccccc32)CC1)NS(=O)(=O)C(F)(F)F (stereo not drawn) | 125 |  |  |
| O=C(NCc1cc(C(F)(F)F)cc(C(F)(F)F)c1)C(CCN1CCC2(C=Cc3ccccc32)CC1)C1CC1 (stereo not drawn) | 69 | 38 |  |
| COC(=O)C[C@H](CCN1CCC(c2ccccc2)CC1)C(=O)NCc1cc(C(F)(F)F)cc(C(F)(F)F)c1 |  |  | inhibition [5]: 42% |
| CC(=O)N1CCCC(C(CCN2CCC3(C=Cc4ccccc43)CC2)C(=O)NCc2cc(C(F)(F)F)cc(C(F)(F)F)c2)C1 (stereo not drawn) | 660 | 80 |  |
| C[C@H]1CN(CC[C@H](C(=O)NCc2cc(C(F)(F)F)cc(C(F)(F)F)c2)C2CC2)CC[C@@]12C=Cc1ccccc12 | 14 | 4 | Cmax [6]: 1580 nM; Vd [7]: 2.19 L/kg; half-life [8]: 247 min; AUC (Rattus norvegicus [9]): 4.08 µM·h; IC50 [3]: 4 nM; inhibition [10]: 3%; inhibition [11]: 9%; inhibition [12]: 38%; clearance [13]: 7.36 mL/min/kg; inhibition [14]: -5%; F (Rattus norvegicus [15]): 98%; Tmax (Rattus norvegicus [16]): 4.67 µM; AUC (Rattus norvegicus [17]): 4.17 µM·h; inhibition [18]: 8% |
| CC(O)C(CCN1CCC(c2ccc(F)cc2)CC1)C(=O)NCc1cc(C(F)(F)F)cc(C(F)(F)F)c1 (stereo not drawn) |  | 462 |  |
